Measurements reported in ChEMBL document CHEMBL1121891, “Structure--activity relationship in cinnamamides. 3. Synthesis and anticonvulsant activity evaluation of some derivatives of (E)- and (Z)-m-(trifluoromethyl)cinnamamide” (J Med Chem, 1981).
Activity calls are given as the source filed them. The calls are words filed in the database; no cut-off is given here.

Assays:
Mus musculus [1] = assay: Compound was evaluated for loss of righting reflex after peroral administration; format: functional
Method in brief: (§1)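 Irwin observational test in fasted male albino mice given oral suspensions in 0.5% methocel by gavage. Doses were 25, 50, 100, 200, 400 and 800 mg/kg, with signs checked up to 6 h. The value is the dose giving 50% of maximal effect, interpolated graphically from the log dose/peak effect curve.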

Mus musculus [2] = assay: Locomotor activity reduction after peroral administration; format: functional; method in brief: as §1
Mus musculus [3] = assay: Compound was evaluated for positional passivity after peroral administration; format: functional; method in brief: as §1
Mus musculus [4] = assay: Compound was evaluated for anticonvulsant activity in mouse after peroral administration.; format: functional; details: po
Method in brief: (§2)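 Male albino mice (Icem-CET, SPF Caw), 17–22 g, fasted 9 h; compounds suspended in 0.5% methocel and given by gavage at 0.2 mL/10 g. Antagonism of pentylenetetrazole seizures was scored in groups of 20 per dose, at four or five doses per compound. ED50 was derived by probit analysis with p = 0.05 fiducial limits. Inactives were tested at a single screening dose.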

[5] = Lethal dose after peroral administration; format: toxicity, organism-based; details: mouse, in vivo, po
Mus musculus [6] = assay: Compound was evaluated for positional passivity after peroral administration; E denotes absent from 25-800 mg/Kg; format: functional, organism-based; method in brief: as §1
Mus musculus [7] = assay: Compound was evaluated for minimum effective dose of clonic-type convulsions after peroral administration; E denotes absent from 25-800 mg/Kg; format: functional, organism-based
Method in brief: (§3)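 Fasted male albino mice received oral suspensions in 0.5% methocel by gavage at 25–800 mg/kg during Irwin-type behavioral observation, followed up to 6 h. The value is the minimum effective dose producing clonic-type convulsions.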

Mus musculus [8] = assay: Compound was evaluated for tremors after peroral administration; format: functional; method in brief: as §1
Mus musculus [9] = assay: Compound was evaluated for tremors after peroral administration; E denotes absent from 25-800 mg/Kg; format: functional, organism-based; method in brief: as §1
Mus musculus [10] = assay: Compound was evaluated for anticonvulsant activity in mouse after peroral administration; Not checked; format: functional, organism-based
Mus musculus [11] = assay: Compound was evaluated for positional passivity after peroral administration; H denotes absent from 25-800 mg/Kg; format: functional, organism-based; method in brief: as §1
Mus musculus [12] = assay: Compound was evaluated for anticonvulsant activity in mouse after peroral administration; IA is inactive at screening dose; format: functional, organism-based; method in brief: as §2
Mus musculus [13] = assay: Compound was evaluated for anticonvulsant activity in mouse after peroral administration; IA is Inactive at the screening dose; format: functional, organism-based; method in brief: as §2
Mus musculus [14] = assay: Compound was evaluated for minimum effective dose of clonic-type convulsions after peroral administration; format: functional; details: po, read-out: MED; method in brief: as §3
Mus musculus [15] = assay: Compound was evaluated for anticonvulsant activity in mouse after peroral administration; inactive at screening dose 100 mg/kg; format: functional, organism-based; parameters: dose 100 mg/kg; method in brief: as §2

SMILES	Reflex (Mus musculus [1]) [mg/kg]	Locomotor activity (Mus musculus [2]) [mg/kg]	Passivity (Mus musculus [3]) [mg/kg]	ED50 (Mus musculus [4]) [mg/kg]	LD50 [5] [mg/kg]	also measured
C/C(C(N)=O)=C(/C)c1ccc(Cl)cc1	150	200	300	20.9	550	–
C/C(C(=O)NC1CC1)=C(/C)c1ccc(Cl)cc1	150	350	>800	11.4	300	–
NC(=O)/C=C/c1cccc(C(F)(F)F)c1	70	70	200	23.2	600	–
O=C(/C=C/c1cccc(C(F)(F)F)c1)NC1CC1	100	100	400	9.6	700	–
C=CCNC(=O)/C(C)=C(\C)c1ccc(Cl)cc1	70	70	90	18.6	300	–
C=CCNC(=O)/C(C)=C/c1ccccc1	150	200	280	53.8	600	–
C/C(C(=O)NC1CC1)=C(\C)c1ccc(Cl)cc1	–	170	–	36.3	–	Passivity (Mus musculus [6]): Absent; MED (Mus musculus [7]): Absent; Reflex (Mus musculus [8]): 600 mg/kg
C/C(C(=O)NC1CC1)=C(\C)c1cccc(C(F)(F)F)c1	–	800	–	65.5	> 800	Passivity (Mus musculus [6]): Absent; MED (Mus musculus [7]): Absent; Tremors (Mus musculus [9]): Absent
C=CCNC(=O)/C(C)=C(\C)c1cccc(C(F)(F)F)c1	140	150	350	–	400	ED50 (Mus musculus [10]): Not checked
O=C1NC(=O)C(c2ccccc2)(c2ccccc2)N1 [PHENYTOIN]	250	150	–	9.11	–	Passivity (Mus musculus [11]): inactive
C/C(C(=O)NC1CC1)=C(\C)c1ccc(Br)cc1	–	300	450	52.4	600	MED (Mus musculus [7]): Absent; Tremors (Mus musculus [9]): Absent
C#CCNC(=O)/C(C)=C(\C)c1ccc(Cl)cc1	200	60	400	10.6	–	–
C/C(=C\c1cccc(C(F)(F)F)c1)C(N)=O	150	50	250	22.4	800	–
C/C(C(N)=O)=C(\C)c1ccccc1	–	400	800	–	> 800	MED (Mus musculus [7]): Absent; ED50 (Mus musculus [12]): inactive; Tremors (Mus musculus [9]): Absent
C/C(C(N)=O)=C(\C)c1cccc(C(F)(F)F)c1	–	180	250	32.2	600	MED (Mus musculus [7]): Absent; Tremors (Mus musculus [9]): Absent
C/C(C(N)=O)=C(/C)c1cccc(C(F)(F)F)c1	25	100	85	–	200	ED50 (Mus musculus [13]): inactive
C/C(C(=O)NC1CC1)=C(/C)c1ccccc1	150	100	250	55.9	500	–
C=CCNC(=O)/C(C)=C(\C)c1ccccc1	250	130	300	67	–	–
C/C(=C\c1cccc(C(F)(F)F)c1)C(=O)NC1CC1	150	120	400	24.1	700	–
C=CCNC(=O)/C=C(\C)c1ccccc1	150	150	250	65.8	450	–
CCC1(c2ccccc2)C(=O)N=C([O-])NC1=O.[Na+] (stereo unspecified) [PHENOBARBITAL SODIUM]	110	180	180	6.1	–	–
C#CCNC(=O)/C(C)=C(\C)c1cccc(C(F)(F)F)c1	110	80	180	25.1	170	–
C=CCNC(=O)/C=C/c1ccccc1	150	150	280	52.4	300	–
C/C(C(=O)NC1CC1)=C(/C)c1cccc(C(F)(F)F)c1	100	80	180	17.4	140	–
C/C(C(=O)NC1CC1)=C(\C)c1ccccc1	–	400	–	–	600	minimal effective dose (Mus musculus [14]): 400 mg/kg; Passivity (Mus musculus [6]): Absent; ED50 (Mus musculus [15]): inactive; Reflex (Mus musculus [8]): 300 mg/kg
